Holding throughout (type): protein assay
Test [1] deals with T1, Dopamine receptor (Bos taurus) (UniProt Q95136+P20288). Nature of the test: Compound was tested for enhancement of the binding of [3H]ADTN to dopamine receptors at concentration of 1 nM. The gist of the method:
(§1)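 Bovine caudate homogenized in 50 mM Tris-HCl pH 7.7, centrifuged twice at 40000g, resuspended in 50 mM Tris pH 7.1 with 0.1% ascorbate, 120 mM NaCl, 5 mM KCl, 2 mM CaCl2, 10 μM pargyline. 0.4-0.6 mg protein, 8 nM [3H]ADTN, peptide at 1, 10 or 100 nM; 10 min, 37 °C, triplicate; GF/B filtration, scintillation counting. Specific binding defined with 1 μM (d)-butaclamol; % enhancement over no-drug basal.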

Test [2] has as its target T1, Dopamine receptor (Bos taurus). Nature of the test: Compound was tested for enhancement of the binding of [3H]ADTN to dopamine receptors at concentration of 100 nM. In short, it runs like this: as §1
The target is the same in test [3]. Nature of the test: Compound was tested for enhancement of the binding of [3H]-ADTN to dopamine receptors at concentration of 10 nM. The gist of the method: as §1

The values that follow come from ChEMBL document CHEMBL1123255, “Synthesis of Pro-Leu-Gly-NH2 analogues modified at the prolyl residue and evaluation of their effects on the receptor binding activity of the central dopamine receptor agonist, ADTN” (J Med Chem, 1986).

Square brackets hold non-standard residues; d marks the D form. Peptide text beside a SMILES is read from it. pGlu = O=C1CC[C@@H](C(=O)O)N1; Pip = O=C(O)[C@@H]1CCCCN1; Thz = O=C(O)[C@@H]1CSCN1; Aze = O=C(O)[C@@H]1CCN1

Regarding `CC(C)C[C@H](NC(=O)[C@@H]1C=CCN1)C(=O)NCC(N)=O`, the results for the Enhancement in test [1], in test [2] and in test [3] were 12.4%, 55% and 40%, respectively.

On to `CC(C)C[C@H](NC(=O)[C@H]1C=CCN1)C(=O)NCC(N)=O`, for which the figures for the Enhancement in test [1], in test [2] and in test [3] were 9.5%, 14.4% and 13%, respectively.

In the case of `CC(C)C[C@H](NC(=O)[C@@H]1CCN1)C(=O)NCC(N)=O` (H-[Aze]-Leu-Gly-NH2), the Enhancement amounted to 19% in test [1], 42% in test [2] and 40% in test [3].

`CC(C)C[C@H](NC(=O)[C@@H]1CCCCN1)C(=O)NCC(N)=O` (H-[Pip]-Leu-Gly-NH2): the Enhancement in test [1] turned out to be 17%; in test [2] it was 58.7%; in test [3] it was 38.7%.

With `CC(C)C[C@H](NC(=O)[C@@H]1CSCN1)C(=O)NCC(N)=O` (H-[Thz]-Leu-Gly-NH2), the Enhancement in test [1] worked out at 7%; in test [2] it was 9.5%; in test [3], 8.5%.

Turning to `CC(C)C[C@H](NC(=O)[C@@H]1CCC(=O)N1)C(=O)NCC(N)=O` ([pGlu]-Leu-Gly-NH2), the values for the Enhancement in test [1], in test [2] and in test [3] were 13.5%, 36.4% and 26.5%, respectively.

For the molecule `CC(C)C[C@H](NC(=O)[C@@H]1CCCN1)C(=O)NCC(N)=O` (stereo in doubt; 1), the Enhancement turned out to be 16% in test [1], 46.2% in test [2] and 28% in test [3].

As for `CC(C)C[C@H](NC(=O)[C@@H]1CCCN1)C(=O)NCC(N)=O` (stereo in doubt; 2), the Enhancement in test [1] was found to be 18%; in test [2], 33%; in test [3], 25%.
